Reference: ChEMBL document CHEMBL1158546, “Discovery of novel and potent leukotriene B4 receptor antagonists. Part 1” (J Med Chem, 2010)
In brackets after ≈: the same amount, converted by molar mass.

Tests used:
[1] = test system: Rattus norvegicus; test: Hepatotoxicity in rat assessed as increase in ALT level at 40 mg/kg, po qd after 15 days; type: toxicity, organism-based; design: dose 40 mg/kg, route oral; conditions: in vivo, 360 h
Procedure, shortened: (§1)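 Male Han-Wistar rats (200-230 g), n = 4 per group, were given 40 or 400 (mg/kg)/day orally for 14 days in 2% Klucel LF/0.1% Tween-80 versus vehicle. Body weight was recorded at pretreatment and on days 1, 8 and 14, and food intake weekly. Clinical chemistry was sampled on day 5 and at necropsy. Organs were formalin-fixed and H&E stained. Data are given as mean ± SD and analysed by Bartlett's test.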

[2] = molecular target: Cytochrome P450 2C19 (Homo sapiens, UniProt P33261); test: Inhibition of CYP2C19 fluorescence method; type: ADME
Procedure, shortened: (§2)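 Cytochrome P450 high-throughput panel (1A2, 2D6, 2C9, 2C19, 3A4) using fluorogenic substrates; IC50 reported.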

[3] = molecular target: Cytochrome P450 3A4 (Homo sapiens, UniProt P08684); test: Inhibition of CYP3A4 fluorescence method; type: ADME
Procedure, shortened: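 High-throughput CYP panel covering 1A2, 2D6, 2C9, 2C19 and 3A4, using fluorogenic substrates. IC50 was determined in μM.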

[4] = test system: Rattus norvegicus; test: Hepatotoxicity in rat assessed as increase in ALT level at 40 mg/kg, po qd after 5 days; type: toxicity, organism-based; design: dose 40 mg/kg, route oral; conditions: in vivo, 120 h; procedure, shortened: as §1
[5] = test system: Rattus norvegicus; test: Hepatotoxicity in rat assessed as increase in ALT level at 400 mg/kg, po qd treated after 5 days; type: toxicity, organism-based; design: dose 400 mg/kg, route oral; conditions: in vivo, 120 h; procedure, shortened: as §1
[6] = test system: Rattus norvegicus; test: Hepatotoxicity in po dosed rat assessed as increase in total bilirubin level treated for 14 days measured; type: toxicity, organism-based; conditions: in vivo, 336 h
[7] = AUC (0 to 24hrs) in rat at 40 mg/kg, po qd treated for 14 days; type: ADME, organism-based; design: time < 24 hr, dose 40 mg/kg, route oral; conditions: plasma
Procedure, shortened: (§3)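 Male Han-Wistar rats (200-230 g) dosed orally once daily for 14 days in 2% Klucel LF/0.1% Tween-80 in water, n = 4 per group. Blood was taken from the retro-orbital sinus under isoflurane/O2 anesthesia, and plasma was separated by cold centrifugation and stored at -70 C until analysis. Exposure values refer to day 14.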

[8] = molecular target: T1, Cytochrome P450 1A2 (Homo sapiens, UniProt P05177); test: Inhibition of CYP1A2 by fluorescence method; type: ADME; procedure, shortened: as §2
T1 sequence (P05177 whole entry): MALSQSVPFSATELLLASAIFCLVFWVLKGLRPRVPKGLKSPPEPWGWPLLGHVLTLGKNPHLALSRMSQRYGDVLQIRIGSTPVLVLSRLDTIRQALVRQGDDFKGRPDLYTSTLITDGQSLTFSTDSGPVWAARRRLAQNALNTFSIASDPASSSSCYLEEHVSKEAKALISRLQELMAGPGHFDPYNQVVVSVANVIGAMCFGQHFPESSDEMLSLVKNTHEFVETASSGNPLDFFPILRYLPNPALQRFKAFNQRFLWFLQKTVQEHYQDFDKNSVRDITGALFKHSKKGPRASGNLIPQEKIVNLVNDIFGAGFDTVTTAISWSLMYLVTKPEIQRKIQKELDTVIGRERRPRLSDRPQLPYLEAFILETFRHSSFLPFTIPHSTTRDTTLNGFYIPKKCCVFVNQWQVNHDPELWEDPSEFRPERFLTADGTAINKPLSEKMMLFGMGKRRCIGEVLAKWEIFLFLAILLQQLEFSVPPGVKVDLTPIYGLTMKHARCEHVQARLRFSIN

[9] = AUC(0 to 24hrs) in rat at 400 mg/kg, po qd treated for 14 days; type: ADME, organism-based; design: time < 24 hr, dose 400 mg/kg, route oral; conditions: plasma; procedure, shortened: as §3
[10] = Cmax in rat at 40 mg/kg, po qd treated for 14 days; type: ADME, organism-based; design: dose 40 mg/kg, route oral; conditions: in vivo; procedure, shortened: as §3
[11] = Cmax in rat at 400 mg/kg, po qd treated for 14 days; type: ADME, organism-based; design: dose 400 mg/kg, route oral; conditions: in vivo; procedure, shortened: as §3
[12] = Tmax in Sprague-Dawley rat at 10 mg/kg, po; type: ADME, organism-based; design: dose 10 mg/kg, route oral; conditions: in vivo
Procedure, shortened: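 Rat single-dose PK, n = 3, with oral dosing at 10 mg/kg and intravenous dosing at 2.5 or 5 mg/kg.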

[13] = molecular target: Cytochrome P450 2C9 (Homo sapiens, UniProt P11712); test: Inhibition of CYP2C9 by LC/MS method; type: ADME
[14] = Solubility of compound in small intestinal contents in the fasted state at pH 6.5; type: ADME
Procedure, shortened: (§4)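 Solubility measured in simulated intestinal fluid at pH 5.0 (fed) or pH 6.5 (fasted), reported in μg/mL.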

[15] = test system: Hepatocyte; test: Metabolic stability in Sprague-Dawley rat hepatocytes assessed as compound metabolized after 3 hrs; type: ADME, cell-based
Procedure, shortened: (§5)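 Cryopreserved hepatocytes at 1.5 million cells/mL (pooled human male/female N = 10, male CD1 mouse, SD rat, beagle dog, cyno monkey) were incubated in Leibovitz medium with 1% FBS and 10 μM substrate. Incubation ran 3 h at 37 C with shaking and was stopped with methanol. Cell-free controls used hepatocyte incubation medium. Parent and metabolites were quantified by UV peak area at 232-242 nm, assuming equal extinction coefficients.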

[16] = Metabolic stability in cynomolgus monkey hepatocytes assessed as compound metabolized after 3 hrs; type: ADME, cell-based, Macaca fascicularis, Hepatocyte; procedure, shortened: as §5
[17] = test system: Hepatocyte; test: Metabolic stability in human hepatocytes assessed as compound metabolized after 3 hrs; type: ADME, cell-based; procedure, shortened: as §5
[18] = test system: Rattus norvegicus; test: Metabolic stability of compound in rat plasma assessed as acylglucuronide isomers formed at 400 mg/kg, po; conditions: in vivo
[19] = molecular target: T2, Voltage-gated inwardly rectifying potassium channel KCNH2 (Homo sapiens, UniProt Q12809); test: Inhibition of human ERG expressed in CHO cells assessed as reduction of current amplitude
[20] = molecular target: T2, Voltage-gated inwardly rectifying potassium channel KCNH2; test: Inhibition of human ERG expressed in CHO cells at 3 uM assessed as reduction of current amplitude
[21] = Solubility of compound in small intestinal contents in the fed state at pH 5; type: ADME; procedure, shortened: as §4
[22] = Lipophilicity, log D of compound at pH 7.4; conditions: buffer
[23] = Metabolic stability in CD1 mouse hepatocytes assessed as compound metabolized after 3 hrs; type: ADME, cell-based, Hepatocyte; procedure, shortened: as §5
[24] = Metabolic stability of compound assessed as remaining level in cell free assay; type: ADME; procedure, shortened: as §5
[25] = Metabolic stability in Beagle dog hepatocytes assessed as compound metabolized after 3 hrs; type: ADME, cell-based, Canis lupus familiaris, Hepatocyte; procedure, shortened: as §5

T2 sequence (Q12809 whole entry): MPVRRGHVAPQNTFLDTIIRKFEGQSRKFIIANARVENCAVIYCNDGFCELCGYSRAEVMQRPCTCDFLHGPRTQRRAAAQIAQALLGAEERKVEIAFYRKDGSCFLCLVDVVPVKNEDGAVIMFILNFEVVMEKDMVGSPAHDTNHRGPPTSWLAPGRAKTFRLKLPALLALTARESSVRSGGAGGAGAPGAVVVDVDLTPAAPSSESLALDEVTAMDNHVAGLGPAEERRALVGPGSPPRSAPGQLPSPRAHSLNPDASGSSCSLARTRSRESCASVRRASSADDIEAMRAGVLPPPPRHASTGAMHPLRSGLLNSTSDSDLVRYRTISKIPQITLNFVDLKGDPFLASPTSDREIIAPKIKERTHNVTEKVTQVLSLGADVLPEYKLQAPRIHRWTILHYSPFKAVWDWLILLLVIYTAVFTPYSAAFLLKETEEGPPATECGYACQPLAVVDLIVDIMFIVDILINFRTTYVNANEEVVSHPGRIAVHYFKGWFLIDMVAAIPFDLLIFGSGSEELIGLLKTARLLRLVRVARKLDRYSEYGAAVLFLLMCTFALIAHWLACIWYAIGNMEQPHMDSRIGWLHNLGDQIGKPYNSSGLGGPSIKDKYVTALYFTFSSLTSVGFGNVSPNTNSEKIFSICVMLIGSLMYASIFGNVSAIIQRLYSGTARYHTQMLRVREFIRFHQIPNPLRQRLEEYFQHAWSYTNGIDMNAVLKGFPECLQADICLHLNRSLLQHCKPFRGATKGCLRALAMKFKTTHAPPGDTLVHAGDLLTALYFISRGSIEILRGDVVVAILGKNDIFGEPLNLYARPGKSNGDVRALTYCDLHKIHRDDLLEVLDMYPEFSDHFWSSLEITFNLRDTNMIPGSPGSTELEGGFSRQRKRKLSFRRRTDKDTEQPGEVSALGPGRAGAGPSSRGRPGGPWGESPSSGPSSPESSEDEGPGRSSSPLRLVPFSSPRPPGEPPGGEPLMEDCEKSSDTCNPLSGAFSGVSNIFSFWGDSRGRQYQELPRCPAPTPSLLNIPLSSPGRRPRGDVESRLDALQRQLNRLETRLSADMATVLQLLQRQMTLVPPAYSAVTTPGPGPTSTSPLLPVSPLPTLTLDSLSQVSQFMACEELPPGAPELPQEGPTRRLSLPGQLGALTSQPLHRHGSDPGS
Chain of Cytochrome P450 2C19 (P33261 whole entry): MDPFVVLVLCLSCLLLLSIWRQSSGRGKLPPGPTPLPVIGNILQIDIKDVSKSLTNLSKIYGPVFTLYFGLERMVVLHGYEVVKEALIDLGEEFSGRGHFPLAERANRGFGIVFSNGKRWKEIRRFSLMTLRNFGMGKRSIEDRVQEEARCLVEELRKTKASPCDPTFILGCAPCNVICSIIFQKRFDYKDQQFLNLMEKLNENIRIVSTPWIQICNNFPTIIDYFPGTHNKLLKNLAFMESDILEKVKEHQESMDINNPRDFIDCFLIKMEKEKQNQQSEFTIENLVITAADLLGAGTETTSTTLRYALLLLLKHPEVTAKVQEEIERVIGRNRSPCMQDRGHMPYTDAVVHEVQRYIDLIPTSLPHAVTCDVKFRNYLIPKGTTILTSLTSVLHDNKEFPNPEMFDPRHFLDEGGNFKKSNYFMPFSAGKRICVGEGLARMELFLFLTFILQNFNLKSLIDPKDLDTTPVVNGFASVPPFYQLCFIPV
Chain of Cytochrome P450 3A4 (P08684 whole entry): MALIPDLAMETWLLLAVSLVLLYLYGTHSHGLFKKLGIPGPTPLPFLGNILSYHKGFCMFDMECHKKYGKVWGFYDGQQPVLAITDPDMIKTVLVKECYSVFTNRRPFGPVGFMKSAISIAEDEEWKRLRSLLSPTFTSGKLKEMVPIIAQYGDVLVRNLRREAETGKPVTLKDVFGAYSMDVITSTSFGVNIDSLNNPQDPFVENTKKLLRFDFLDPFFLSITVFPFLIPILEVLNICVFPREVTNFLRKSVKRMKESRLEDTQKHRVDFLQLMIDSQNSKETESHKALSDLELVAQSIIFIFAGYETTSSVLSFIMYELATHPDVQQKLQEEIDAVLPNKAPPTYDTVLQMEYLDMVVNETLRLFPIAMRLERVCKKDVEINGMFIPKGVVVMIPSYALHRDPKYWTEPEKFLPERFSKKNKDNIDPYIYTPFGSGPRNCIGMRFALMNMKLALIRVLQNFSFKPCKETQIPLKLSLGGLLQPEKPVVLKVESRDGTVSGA
Chain of Cytochrome P450 2C9 (P11712 whole entry): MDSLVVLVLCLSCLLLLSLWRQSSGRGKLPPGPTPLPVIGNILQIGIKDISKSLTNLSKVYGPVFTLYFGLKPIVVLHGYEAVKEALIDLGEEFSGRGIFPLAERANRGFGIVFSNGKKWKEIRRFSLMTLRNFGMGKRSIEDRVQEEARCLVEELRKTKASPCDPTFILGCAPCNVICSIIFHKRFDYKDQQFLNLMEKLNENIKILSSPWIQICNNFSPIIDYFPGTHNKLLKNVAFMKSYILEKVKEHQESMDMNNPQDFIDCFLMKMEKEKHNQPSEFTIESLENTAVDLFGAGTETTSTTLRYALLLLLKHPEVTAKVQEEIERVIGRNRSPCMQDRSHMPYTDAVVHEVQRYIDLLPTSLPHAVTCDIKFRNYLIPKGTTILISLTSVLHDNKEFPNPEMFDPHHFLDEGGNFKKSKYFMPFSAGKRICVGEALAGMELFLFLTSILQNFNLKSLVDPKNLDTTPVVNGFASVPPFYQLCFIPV

SMILES: O=C(O)CCCOc1cccc(CCCCCCOc2cc(-c3cccc(F)c3)cc(-c3ccc4c(c3)OCO4)c2)c1CCC(=O)O
- Activity [1]: 35 IU/L
- IC50 [2]: > 7.5 µM
- IC50 [3]: > 7.5 µM
- Activity [4]: 40 IU/L
- Activity [5]: 69 IU/L
- Activity [6]: Toxic
- AUC at 24 h [7]: 80.6 µg·h/mL
- IC50 [8]: > 7.5 µM
- AUC at 24 h [9]: 1870 µg·h/mL
- Cmax [10]: 11.3 µg/mL
- Cmax [11]: 124 µg/mL
- Tmax [12]: 5 h

SMILES: O=C(O)CCCOc1cccc(CCCCCCOc2cc(-c3ccsc3)cc(-c3ccc4c(c3)OCO4)c2)c1CCC(=O)O
- Activity [1]: 38 IU/L
- IC50 [13]: 22.5 µM
- IC50 [2]: > 7.5 µM
- IC50 [3]: > 7.5 µM
- solubility [14]: 34.6 µg/mL (≈ 54.9 µM)
- Activity [15]: 20.4%
- Activity [16]: 7.7%
- Activity [4]: 40 IU/L
- Activity [17]: 17.3%
- Stability [18]: 6%
- Activity [5]: 58 IU/L
- IC50 [19]: > 3 µM
- INH [20]: Not Active
- Activity [6]: Toxic
- solubility [21]: 32.9 µg/mL (≈ 52.2 µM)
- IC50 [8]: > 7.5 µM
- logD [22]: 2.34
- Activity [23]: 16.9%
- Activity [24]: 100%
- Tmax [12]: 3 h
- Activity [25]: 27.8%
